# Bioassay records from PubChem.
# Shown are actives, neighbours in structure and some others; about 2.2% of the full set was active somewhere.
# dFosB act: activators of delta FosB homodimer, primary screen, biochemical, fluorescence polarization, TAMRA-CDK5 oligo, single point; purified delta FosB; percent of positive-control signal above neutral wells; Protein FosB (Mus musculus), P13346; activation, % at 25 µM; AID 493131, 2011; 340,000 tested, 0.99% active;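 active = mean activation above about 17%, with every replicate also reaching it, limit read from the data, passing the limit was not always enough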
# Target sequence (P13346 whole entry, looked up): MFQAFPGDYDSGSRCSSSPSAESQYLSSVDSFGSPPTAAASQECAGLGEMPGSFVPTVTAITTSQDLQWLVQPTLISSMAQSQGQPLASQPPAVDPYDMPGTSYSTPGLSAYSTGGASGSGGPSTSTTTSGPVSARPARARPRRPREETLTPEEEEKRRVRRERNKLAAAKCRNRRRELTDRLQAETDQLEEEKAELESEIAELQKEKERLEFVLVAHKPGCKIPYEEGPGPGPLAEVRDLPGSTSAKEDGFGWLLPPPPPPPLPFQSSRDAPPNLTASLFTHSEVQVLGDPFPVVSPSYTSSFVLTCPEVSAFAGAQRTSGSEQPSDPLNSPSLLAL
# S100A4 MyoIIA: inhibitors of S100A4-myosin IIA peptide binding, primary screen, biochemical, fluorescence polarization, TAMRA-MyoIIA peptide | 360,000 tested, 0.14% active | Protein S100-A4 (Homo sapiens), P26447 | AID 652163, 2013 | inhibition, % at 10.7 µM;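 active = mean inhibition of at least 70% across replicates, with every replicate also reaching that level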
# Target sequence (P26447 whole entry, looked up): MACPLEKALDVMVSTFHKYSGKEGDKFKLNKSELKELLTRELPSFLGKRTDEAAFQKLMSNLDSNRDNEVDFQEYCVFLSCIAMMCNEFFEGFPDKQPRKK
#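 Assay system: human S100A4 monomer with TAMRA-labelled myosin IIA peptide / Buffer or medium: Calcium-containing HEPES buffer, pH 7.2 / Reagent: TAMRA-labelled myosin IIA heavy-chain peptide probe, 5 nM / Compound: one dose per compound / Timing: polarization read 5 min after assay mix addition, stable 5–60 min / Benchmarks: neutral control DMSO, positive control TFP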
# CFTR F508del cor: F508del CFTR correction, initial screen, CFBE line, single point; AID 720511, 2013; activity (quench increase), % at 7.58 µM; 350,000 tested, 0.36% active; CFBE cells, YFP halide quenching; stimulated with forskolin plus potentiator P3; % fluorescence drop versus neutral controls;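 active = mean added fluorescence quench of at least 8% versus neutral control, with both replicates also reaching 8%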;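 also: cells transiently co-express mutant CFTR-F508del with the halide-sensitive YFP; corrector assay measuring rescue of mutant channel to the surface after 24 h compound exposure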
# FGF22 binding: binders of human FGF22 protein, primary screen, FGF22 synaptogenesis inhibitor project, biophysical, thermal shift, single point. Fibroblast growth factor 22 (Homo sapiens), Q9HCT0. recombinant FGF22 thermal shift, SYPRO orange fluorescence; percent of sucrose octasulfate shift, DMSO zero. activity (Tm shift, normalised), % at 9.99 µM. 340,000 tested, 1.5% active. AID 651658, 2012;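 active = mean Tm shift, scaled 0 neutral to 100 positive control, at about 1.3% or above, every replicate too, limit read from the data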
# * = called active by the depositor; / = not tested or not shown; + = active, no number; ! = a repeat was not active.
SMILES,dFosB act,S100A4 MyoIIA,CFTR F508del cor,FGF22 binding
Cc1ccc(NC(=O)Cn2ncc3c([nH]c4ccccc43)c2=O)cc1Cl,55*,-5,1,0
COc1ccccc1NC(=O)N[C@@H]1C=C[C@H](CC(=O)NCc2ccc(Cl)c(Cl)c2)O[C@@H]1CO,/,-12,0,0
CC1CCN(c2nc(N3CCCCC3)nc(N3CCCCC3)n2)CC1,0,-7,2,43*
CCCc1cc(=O)n2[nH]c(C(F)(F)F)nc2n1,5,-3,-3,43*
O=C(NCc1ccc(Cl)cc1)c1cc([N+](=O)[O-])ccc1Cl,0,-1,1,43*
CCC(C)C(NC(N)=O)C(=O)Nc1ccc(C(=O)OC)cc1 (configuration not stated),1,-3,0,43*
Cc1cc(C(F)(F)F)nc(SCCN2CCOCC2)c1C#N,-2,2,0,43*
Cc1cc2ncc(C(=O)Nc3ccccc3)c(C)n2n1,3,/,/,/
CCOCCCNC(=O)c1ccc(C2SCC(=O)N2Cc2ccccc2)cc1 (configuration not stated),-12,0,-2,0
COc1ccc(C2NCCc3c2[nH]c2ccccc32)cc1COc1ccc(F)cc1 (configuration not stated),62*,-5,-4,0
COc1ccc(C(=O)NC(=S)Nc2ccc(Cc3ccncc3)cc2)cc1,-10,-8,/,44*
Cc1cccc(Nc2nc(N)c([N+](=O)[O-])c(N3CCCC(C)C3)n2)c1 (configuration not stated),45*,/,/,/
COc1ccc2c3c([nH]c2c1)[C@H](CO)N(CC1CC1)CC31CN(C(=O)c2cccc(F)c2)C1,/,/,-1,0
O=C(COC(=O)C1CC1)Nc1ncc(C(F)(F)F)cc1Cl,1,1,-1,44*
CCN(CC)c1ccc2nc3ccc(N)cc3[n+](-c3ccccc3)c2c1,-244,+,5,-1
CN(CC(=O)Nc1ccc(F)c(Cl)c1)S(=O)(=O)c1ccc2c(c1)n(C)c(=O)c(=O)n2C,42*,1,0,0
CN1CCN(S(=O)(=O)c2cc([N+](=O)[O-])ccc2Cl)CC1,3,8,-1,43*
CN(C)CCNC(=O)/C(=C/c1ccc(-c2ccc(Cl)cc2)o1)NC(=O)c1ccccc1,20*,/,/,/
CC(=O)c1ccc2c(c1)C1C=CCC1C(c1ccncc1)N2 (configuration not stated),-10,/,/,/
COc1ccc(/C=C/C(=O)NC(=S)NCC2CCCO2)cc1 (configuration not stated),-1,-6,-3,44*
C[C@H](NC(=O)C[C@H]1CC[C@@H](NC(=O)Cc2ccccn2)[C@H](CO)O1)c1ccccc1,/,3,-1,0
Nc1c2c(nc3ccccc13)CCCC2,2,-3,16*!,0
Cc1ccc(S(=O)(=O)N(C)C[C@H]2Oc3c(NC(=O)C4CC4)cccc3C(=O)N([C@H](C)CO)C[C@H]2C)cc1,/,-12,-3,0
COc1ccccc1N1CCN(CC(=O)NC(=O)NCc2ccccc2)CC1,/,-1,5,43*
CCC(=O)N1CC2(C1)CN(C(=O)CN1CCOCC1)[C@@H](CO)c1c2c2ccc(OC)cc2n1C,/,-1,1,0
SMILES,dFosB act,S100A4 MyoIIA,CFTR F508del cor,FGF22 binding
O=[N+]([O-])c1ccc(C=NNc2ccccc2)cc1,6,1,-1,0
CCCOc1ccc(CNC(=S)Nc2ccccc2)cc1Cl,-6,-9,1,40*
C[C@H](CO)N1C[C@H](C)[C@@H](CN(C)Cc2ccc(C(=O)O)cc2)Oc2ccc(NC(=O)C3CCCCC3)cc2C1=O,/,-26,-1,0
Cc1ccccc1NC(=S)NC12CN3CN(CN(C3)C1)C2,-5,0,0,44*
COc1ccc(NC(=S)NNC(=O)c2ccc(S(=O)(=O)N3CCOCC3)cc2)cc1,2,-30,2,1.4*
NNc1ccccc1C(F)(F)F,-10,1,-2,43*
CC(C)(C)c1cnnn1-c1ccc(/C=N/Nc2ccc([N+](=O)[O-])cc2)cc1,1,0,3,43*
O=c1nc(N2CCOCC2)nc(N/N=C/c2ccc3c(c2)OCO3)[nH]1,5,-5,-2,44*
C/C(=N\NC(=O)C1COc2ccccc2O1)c1ccc(C)o1 (configuration not stated),-4,/,/,/
COc1ccc(CC(=O)Nc2ccc(-c3noc(COc4ccccc4C)n3)cc2)cc1,12,/,/,/
COc1cc2oc(-c3ccc(O)cc3)cc(=O)c2c(OC)c1O,8,-2,-2,-1
Cc1cc(C(=O)Nc2cccc3c2O[C@@H](CN(C)C(=O)NC2CCCCC2)[C@@H](C)CN([C@@H](C)CO)C3=O)n(C)n1,/,1,0,0
CO[C@H](CN(C)CC1CCOCC1)[C@@H](C)CN(C(=O)Nc1ccc(F)cc1)[C@@H](C)CO,/,7,0,1
CCCCN(CCCC)Cc1ccc(C(=O)NNC(=O)Nc2ccc(Cl)cc2)o1,-2,3,-1,0
Cc1cccn2c(=O)c(C=O)c(Cl)nc12,1,-5,2,0
CO[C@H](CN(C)C(=O)c1ccc2c(c1)OCO2)[C@@H](C)CN([C@@H](C)CO)S(=O)(=O)c1ccc(C)cc1,/,-5,1,0
CC(C)c1ccc(NC(=O)[C@@H](C)NC(=O)[C@@H]2Cc3ccccc3CN2)cc1,-4,-2,-3,0
O=C(CC1S/C(=N/N=C/c2cccnc2)NC1=O)Nc1ccccc1 (configuration not stated),2,-10,-3,0
CCCNC(=O)C[C@H]1C[C@H]2c3cc(NC(=O)c4cccnc4)ccc3O[C@H]2[C@H](CO)O1,/,/,3,0
Cn1nc(SCc2ccccc2)c(=O)[nH]c1=O,/,-2,-2,43*
Cc1nn(C)c(C)c1/C=C/C(=O)O,5,-2,13*,43*
